Only some compounds are listed: those with a hit (about 3.7% of all), similar ones and a draw of the others.
MDM2 E3 inh = inhibitors of human Mdm2 E3 ubiquitin ligase; Q00987; cell-based MDM2 ubiquitination luciferase reporter, 2 h; 0 = plate control, 100 = twice control, blank-subtracted; signal enhancement, % at 5 µM; actives 0.11% (n = 210,000);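 active = signal enhancement of 30% or more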;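 also: luminescence tracks abundance of the self-degrading MDM2-luciferase fusion protein; higher signal means inhibition of MDM2 E3 ligase activity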
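Timing – 2 h compound exposure at 37 °C · Assay system – mammalian cells stably expressing self-ubiquitinating, self-degrading MDM2 E3–luciferase fusion · Amount – 2000 cells seeded into each well · Measure – % luminescence enhancement versus blank-corrected plate control mean · Measured by – SteadyLite luminescence, 15 min reagent step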
Mdm2-MdmX inh = inhibitors of human Mdm2/MdmX interaction; inhibition, % at 8 µM; O15151+Q00987; actives 3% (n = 330,000); AID 485346; SaOS-2 split-luciferase Mdm2/MdmX complementation, luminescence;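 active = inhibition of at least 50% at 8 µM in the primary screen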
Target sequence (O15151 whole entry, looked up): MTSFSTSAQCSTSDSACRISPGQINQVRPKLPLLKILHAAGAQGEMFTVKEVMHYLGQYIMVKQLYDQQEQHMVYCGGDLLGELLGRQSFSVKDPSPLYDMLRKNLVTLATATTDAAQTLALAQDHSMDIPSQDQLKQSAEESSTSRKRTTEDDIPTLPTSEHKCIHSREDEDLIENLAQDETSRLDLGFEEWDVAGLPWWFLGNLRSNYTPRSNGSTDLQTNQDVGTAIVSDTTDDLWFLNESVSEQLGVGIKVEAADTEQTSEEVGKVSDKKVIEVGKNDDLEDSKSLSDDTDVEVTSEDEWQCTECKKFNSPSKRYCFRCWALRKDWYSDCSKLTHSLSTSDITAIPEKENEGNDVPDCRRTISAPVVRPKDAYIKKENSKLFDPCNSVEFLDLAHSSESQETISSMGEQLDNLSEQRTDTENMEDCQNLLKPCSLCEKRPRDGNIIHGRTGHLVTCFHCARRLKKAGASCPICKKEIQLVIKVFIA
Target sequence (Q00987 whole entry, looked up): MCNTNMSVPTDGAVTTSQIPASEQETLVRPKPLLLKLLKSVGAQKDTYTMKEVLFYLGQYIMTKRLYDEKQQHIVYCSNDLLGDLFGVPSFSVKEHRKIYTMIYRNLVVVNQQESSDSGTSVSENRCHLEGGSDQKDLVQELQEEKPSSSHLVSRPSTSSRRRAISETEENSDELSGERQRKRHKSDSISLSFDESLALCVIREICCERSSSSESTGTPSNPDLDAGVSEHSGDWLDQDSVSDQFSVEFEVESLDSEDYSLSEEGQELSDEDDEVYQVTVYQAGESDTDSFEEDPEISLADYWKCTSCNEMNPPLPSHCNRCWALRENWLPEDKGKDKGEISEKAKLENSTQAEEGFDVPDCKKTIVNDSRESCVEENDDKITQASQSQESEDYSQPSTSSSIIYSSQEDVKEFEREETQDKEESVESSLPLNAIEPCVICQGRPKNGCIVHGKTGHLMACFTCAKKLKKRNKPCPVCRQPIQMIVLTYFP
B2AR ag = agonists of human beta-2 adrenergic receptor inducing internalization; P07550; Am2.2-beta2AR cells, FAP receptor internalization, flow cytometry; response, % (test concentration not listed); actives 0.43% (n = 340,000); AID 504454;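 active = response above a set limit, near 3 SD of response in nonfluorescent compounds, cut at about 42% in these data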
Dynein cargo inh = blocks dynein driven cargo transport along microtubules | 3617.4 mouse cells, GR-EGFP nuclear translocation imaging; test concentration mostly 20 µM; stimulated with dexamethasone, 1 µM; hits give low values | z-score, hits read low | actives 0.47% (n = 220,000) | AID 1381;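 active = plate z-score of nuclear minus cytoplasmic receptor signal below a set negative limit, without overly bright fluorescence or cell loss, cut at about -3.5 in these data, passing the limit was not always enough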;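 also: z-score of nuclear minus cytoplasmic ring GR-EGFP intensity difference per well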
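Buffer or medium: tet-free, stripped-serum medium; reagent: dexamethasone at 1.0 µM final, 30 min; incubation: 48 h induction, 1 h compound, 30 min dex at 37 °C; measured by: formaldehyde fixation, Hoechst nuclear stain, 10x automated fluorescence imaging; read-out: nuclear-to-cytoplasmic GR-EGFP distribution per well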
CHOP UPR activ = apoptotic UPR (CHOP) activation; CHO-CHOP luciferase reporter, luminescence; percent of tunicamycin response over DMSO baseline; actives 0.34% (n = 330,000); activation, % at 10 µM;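 active = at 10 µM dose, activation of 40% or more, normalized to positive control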;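 also: 100% = tunicamycin at 10 µg/mL and 0% = DMSO alone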
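Evaluation: % reporter activation, DMSO baseline versus tunicamycin full activation; System: CHO-CHOP luciferase reporter cell line; Input: 500 cells/well; Incubation: 6 h compound treatment, 37 °C; Measured by: Steady-Glo luciferase luminescence; Dosing: one dose, 10 µM in 0.5% DMSO; Buffer or medium: F12 medium, 10% FBS; Benchmarks: positive tunicamycin 10 µg/mL, negative DMSO alone.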
UPR XBP1 act = activators of adaptive arm of unfolded protein response (XBP1); actives 0.33% (n = 330,000); activation, % at 20 µM; CHO-XBP1 luciferase reporter, IRE1-XBP1 UPR activation, luminescence; percent of tunicamycin response, DMSO as zero;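 active = versus positive control, 20 µM dose yields 30% or more activation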;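 also: 100% = tunicamycin at 10 µg/mL and 0% = DMSO only wells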
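Material: CHO-XBP1 cells stably carrying IRE1-XBP1-driven luciferase reporter | Medium: F12 with 10% serum | Compound dosing: 20 µM single concentration, DMSO 1% | Incubation: Overnight seeding at 37 °C, 6 h compound treatment at 37 °C | Detection: Steady-Glo luminescence read | Read-out basis: % activation of reporter signal versus tunicamycin and DMSO controls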
CHOP UPR conf = confirmation of apoptotic unfolded protein response (CHOP) activators; shares compounds with CHOP UPR activ; CHO-CHOP cells, CHOP-luciferase reporter luminescence; percent of tunicamycin response, DMSO as zero; actives 64% (n = 1,000); AID 463112; activation, % at 10 µM; in the data active = activation above about 33%;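 also: 0% = DMSO wells and 100% = tunicamycin 10 µg/mL wells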
The depositor's hits bear a star; . = not tested or not shown.

SMILES	MDM2 E3 inh	Mdm2-MdmX inh	B2AR ag	Dynein cargo inh	CHOP UPR activ	UPR XBP1 act	CHOP UPR conf
CCCCn1c(Cn2nc(C(=O)O)c3ccccc3c2=O)nc2cc(S(N)(=O)=O)ccc21	.	-11	8	.	2	2	.
c1ccc(CN2CCN(c3nc(-c4ccccn4)nc4ccccc34)CC2)cc1	-16	23	-4	-0.088	82*	13	4
C/C(=N\OCc1ccc(C#N)cc1)c1ccc(S(=O)(=O)N(C)C)cc1	.	1	0	.	41*	4	6
Cc1ccc(C(=O)CSc2nc(N)cc(=O)[nH]2)cc1C	.	8	7	.	.	-2	-1
Cc1c(CN2CCC(Oc3ccc(C(=O)N4CCCCC4)cc3)CC2)cnn1C	.	3	-6	.	-2	-3	.
O=C1C2CC=CCC2C(=O)N1c1ccc(NCCc2ccc(Cl)cc2)c([N+](=O)[O-])c1 (stereo unspecified)	10	19	12	-0.72	46*	-2	-2
CN(C(=O)c1cccc(NC(=O)Cc2ccc(NC(=O)C3CCN(C(=O)C4CC4)CC3)cc2)c1)C1CCC1	.	.	-5	.	.	.	.
C/C(=N\NC(=O)c1cc(O)ccc1O)c1cccc(NC(=O)c2ccc(Cl)cc2)c1	.	8	11	.	72*	11	5
COc1ccc(/C=C/C(O)=C2/C(=O)NC3(C)CC2c2ccccc2O3)c(OC)c1OC (stereo unspecified)	-1	11	9	-1.7	0	-3	.
O=C(N/N=C/c1ccccn1)c1cc([N+](=O)[O-])cc([N+](=O)[O-])c1	13	12	17	0.62	45*	4	65*
CCCCC(=O)Nc1sc2c(c1C(=O)OCC)CCC(C=O)=C2Cl	-5	29	-14	4.1	63*	33*	33*
Cc1ccc(Nc2nc(-c3ccc(O)c(O)c3)cs2)nc1	-5	16	.	-3.2	216*	9	164*
Cc1cc(=O)n2nc(N3CCC(C(=O)NCC(C)c4ccccc4)CC3)sc2n1 (stereo unspecified)	.	-17	-8	.	1	-2	.
COCCN=c1scc(-c2cccs2)n1/N=C/c1ccc(O)c(O)c1O	-8	-2	29	-3	347*	8	104*
N#CC1(NC(=O)CSc2nnc3n2CCCCC3)CCCCC1	.	19	0	.	1	0	.
O=C(CCCNC(=O)c1ccc(Cl)cc1)NCc1ccccc1F	.	9	-2	.	2	3	.
C=CCn1c(O)c(N=NC(=S)Nc2ccccc2C)c2cc(S(=O)(=O)N3CCOCC3)ccc21	-1	39	3	-0.61	45*	3	31
COc1ccc(C)cc1NC(C)C(=O)NC(=O)NC1CCCCC1 (stereo unspecified)	.	-37	-3	.	-3	1	.
CC1=CC(=O)C=C(C)C1=NOC(=O)c1cccc([N+](=O)[O-])c1	-5	11	0	-0.57	46*	1	5
Cc1ccc(SC2=C(Sc3ccc(C)cc3)C(=O)c3ccccc3C2=O)cc1	2	11	18	-1.3	215*	0	2
CN(C(=O)CSc1nnc(N)s1)C1CCCCC1	.	2	-6	.	0	-2	.
Cn1c(CCNC(=O)c2ccco2)nc2cc(NC(=O)c3ccco3)ccc21	-3	0	14	-0.082	3	-1	.
Cn1c(SCC(=O)Nc2ccc(N3CCOCC3)c(Cl)c2)nnc1C(O)c1ccccc1 (stereo unspecified)	1	18	0	1.3	43*	0	-1
Cc1ccc(NC(=O)c2ccc(Cl)c(N3C(=O)C=CC3=O)c2)cc1	-2	-2	25	-3.4	88*	-4	3
Nc1o[nH]c(=O)c1C1CCCCC1	.	.	10	.	.	.	.
SMILES	MDM2 E3 inh	Mdm2-MdmX inh	B2AR ag	Dynein cargo inh	CHOP UPR activ	UPR XBP1 act	CHOP UPR conf
CC(C)(C)[C@H]1COC(=O)CCCC/C=C\C[C@H](CC(=O)NCCO)C(=O)N1	.	-6	5	.	-1	-1	.
O=c1nc(Nc2cccc(Cl)c2)oc2cc(Cl)oc(=O)c12	-77	-24	39	-3	41*	-2	73*
Cc1cc(C)c(CC(=O)c2ccccc2)c(C)c1	.	.	1	.	.	.	.
O=C1C=CC(=O)C(C2=C3C(=O)N(CCc4ccccc4)CC(=O)N3CCC2)=C1	5	27	.	-3.3	131*	-3	49*
COc1cc2nc(=S)n3[nH]c(CCn4nc(C)cc4C)nc3c2cc1OC	-11	18	-16	-0.32	132*	16	98*
C/C(=N\NC(=O)c1ccncc1)c1cc2ccccc2o1	-6	25	1	-1	115*	2	1
Cc1cc(N/N=C/c2ccc(F)cc2)nc(-n2nc(C)cc2C)n1	-5	13	0	1.3	73*	17	23
O=C(Oc1oc(-c2ccco2)nc1C=Nc1ccc(Cl)cc1)c1ccco1	5	0	3	-3.4	77*	9	76*
O=[N+]([O-])c1ccc(O)c(/C=N/Nc2ccccn2)c1	-22	.	8	2.4	.	.	.
COc1ccc(NS(=O)(=O)c2ccc(F)c(F)c2F)cc1S(=O)(=O)N1CCOCC1	.	18	-3	.	3	-3	.
Cc1cc(NC(=O)C(C)SCC(=O)OCC(=O)N(Cc2ccccc2)C(C)(C)C)no1 (stereo unspecified)	.	8	2	.	8	-5	.
COc1ccc(NC(=O)C(C)Sc2nnc(C3CC3)n2C2CC2)cc1 (stereo unspecified)	.	25	-8	.	-1	-3	.
O=[N+]([O-])c1ccccc1CN1CCN(Cc2c[nH]c3ccccc23)CC1	-1	-8	.	-0.5	49*	17	21
O=C(NCCc1ccccc1)c1coc(=O)c(Br)c1	.	41	16	.	105*	-8	73*
COC(CNC(=O)CCc1c(C)nc2c(c(C)nn2-c2ccc(C)cc2)c1C)OC	.	16	-2	.	2	-3	.
CCc1nn(CC(=O)NCCCc2ccccc2)c(=O)c2cc3c(OC)cccc3n12	.	11	3	.	0	-6	.
CCN=c1scc(C)n1/N=C/c1ccc(O)c(O)c1O	8	8	8	-1	79*	7	9
CCC(Oc1ccccc1)C(=O)Nc1ccc(C)c(S(=O)(=O)N2CCOCC2)c1 (stereo unspecified)	.	-9	3	.	1	-4	.
Cc1[nH]c2ccccc2c1CN1CCN(c2ccccn2)CC1	-13	15	-9	0.82	50*	25	8

High-throughput results from PubChem BioAssay.
